Experimental data: article PMC11451940 (RSC Medicinal Chemistry, 2024)
≈ marks a conversion by molar mass, not a printed value. Where “and” joins values, the source holds several entries; their conditions need not be identical. Equal values may be shown once. Read-outs that look alike come from different tables or passages of the source.

Tests used:
[1] = tested on: A2780 cells (human ovarian carcinoma); assay: MTT in vitro cytotoxicity, A2780; format: cell-based
How it was run: (§1)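 MTT assay on ATCC human lines cultured per supplier instructions: A2780, A2780R, MCF-7, PC-3, A549, HOS and normal foetal fibroblast MRC-5. Exposure was 24 h for all lines; A2780 was also tested at 48 and 72 h. IC50 came from dose–response curves, given ± SD from triplicate experiments. Selectivity index = IC50(MRC-5)/IC50(A2780).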

[2] = tested on: A2780R cells (cisplatin-resistant ovarian carcinoma); assay: MTT in vitro cytotoxicity, A2780R; format: cell-based, human; conditions: read-out: IC50 ± SD, A2780R
How it was run: as §1

[3] = tested on: MCF-7 cells (breast adenocarcinoma); assay: MTT in vitro cytotoxicity, MCF-7; format: cell-based, human; conditions: read-out: IC50 ± SD, MCF-7
How it was run: as §1

[4] = tested on: MRC-5 cells (human foetal fibroblasts); assay: MTT in vitro cytotoxicity, normal MRC-5; format: cell-based; conditions: for IC50: read-out: IC50 ± SD, MRC-5
How it was run: as §1

[5] = tested on: HOS cells (bone osteosarcoma); assay: MTT in vitro cytotoxicity, HOS; format: cell-based, human; conditions: read-out: IC50 ± SD, HOS
How it was run: as §1

[6] = tested on: PC-3 cells (prostate adenocarcinoma); assay: MTT in vitro cytotoxicity, PC-3; format: cell-based, human; conditions: read-out: IC50 ± SD, PC-3
How it was run: as §1

[7] = tested on: A549 cells (lung adenocarcinoma); assay: MTT in vitro cytotoxicity, A549; format: cell-based, human; conditions: read-out: IC50 ± SD, A549
How it was run: as §1

[8] = tested on: PC3; conditions: 72 h of incubation; cited from earlier work
[9] = tested on: HL60 cells; conditions: read-out: IC50 on HL60 cells; 48 h of incubation; cited from earlier work
[10] = tested on: HeLa; conditions: 72 h of incubation; cited from earlier work
[11] = tested on: 3T3; conditions: 72 h of incubation; cited from earlier work
[12] = read-out: IC50 ± SD, A2780, 72 h, 72 h incubation time, MTT

In the case of `N.N.[Cl][Pt][Cl]` [Cisplatin], the IC50 ([1]; read-out: IC50 ± SD, A2780, 48 h, 48 h incubation time, MTT) is reported as 6.5 ± 3.2 µM, the IC50 [1, 12] is reported as 3.7 ± 0.2 µM and the IC50 ([1]; read-out: IC50 ± SD, A2780, 24 h of incubation, MTT) is reported as 15.2 µM and 15.4 µM. For the same molecule, the IC50 ([2]; 24 h of incubation, MTT) was 42.7 ± 3.8 µM, the IC50 ([3]; 24 h of incubation, MTT) was 37 ± 2.2 µM and the “SI, selectivity index expressed as IC50(MRC-5)/IC50(A2780)” value ([4]; 24 h of incubation) was 3.0. The “SI, selectivity index expressed as IC50(MRC-5)/IC50(A2780)” value ([4]; 24 h of incubation, listed as cisplatin) was “≈ 3”, the IC50 ([4]; 24 h of incubation, MTT, normal cells) was 46.1 ± 2.4 µM and the IC50 ([5]; 24 h of incubation, MTT) was > 50 µM. The IC50 ([6]; 24 h of incubation, MTT) was > 50 µM and the IC50 ([7]; 24 h of incubation, MTT) was > 50 µM.

For `CC(C)=CCC1=C(O)C(=O)c2ccccc2C1=O` [Lapachol, 2-hydroxy-3-(3-methylbut-2-en-1-yl)naphthalene-1,4-dione], the “IC50 on PC3” value [8] is given as 20.51 µg/mL (≈ 84.7 µM), the IC50 ([1]; Homo sapiens, A2780, 24 h, read-out: IC50 ± SD, A2780, 24 h of incubation, MTT) is given as > 50 µM and the IC50 [1, 12] is given as 6.4 ± 0.8 µM. For the same molecule, the IC50 ([2]; Homo sapiens, 24 h) was > 50 µM, the IC50 ([3]; Homo sapiens, MCF7, 24 h) was > 50 µM and the IC50 ([4]; Homo sapiens, MRC5, 24 h) was > 50 µM. For the same molecule, the IC50 ([5]; Homo sapiens, HOS, 24 h) was > 50 µM, the IC50 [9] was 25 µM and the “IC50 on HeLa” value [10] was 19.04 µg/mL (≈ 78.6 µM). The “IC50 on 3T3” value [11] was 6.15 µg/mL (≈ 25.4 µM), the IC50 ([6]; Homo sapiens, PC-3, 24 h) was > 50 µM and the IC50 ([7]; Homo sapiens, A549, 24 h) was > 50 µM.
